From paper PMC6018888 (Drug Design, Development and Therapy, 2018)

Experiments:
[1] = Verinurad plasma pharmacokinetics, Phase I single and multiple dose study; type: in vivo, human; details: for GMR AUC0–24 (day 6/day 1) / GMR AUC0–∞ (day 6/day 1) / GMR Cmax (day 6/day 1): fed (day 6) vs fasted (day 1); for Tmax: median (range); for AUC(0-t): AUC0–24, Japanese subjects; for half-life: t1/2, Japanese subjects
Method in brief: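 Oral modified-release tablets were given once as a single dose on day 1 (fasted overnight ≥10 h) and day 6 (after a moderate-fat breakfast), then daily fed through day 12. Serial plasma was sampled to 72 h on days 1 and 12, to 24 h on day 6, and predose on days 8–11. Samples were stored at −70°C. Cmax and AUC0–24 came from noncompartmental analysis, with comparisons as geometric mean ratios.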

[2] = Verinurad urinary pharmacokinetics; type: in vivo, human; details: Japanese subjects, geometric mean (95% CI)
[3] = Japanese subjects, 2.5 mg single dose
[4] = Japanese subjects, 5 mg single dose
[5] = Japanese subjects, 10 mg single dose
[6] = Japanese subjects, 15 mg single dose
[7] = Japanese subjects, across the dose groups 2.5–15 mg, fed vs fasted
[8] = male, human, plasma, oral, 5 mg, 5 mg once daily multiple doses, fed, day 12, geometric mean (95% CI)
[9] = male, human, plasma, oral, 10 mg, 10 mg once daily multiple doses, fed, day 12, geometric mean (95% CI)
[10] = male, human, plasma, oral, 15 mg, 15 mg once daily multiple doses, fed, day 12, geometric mean (95% CI)
[11] = multiple verinurad 10 mg doses, fed
[12] = 2.5 mg single dose, fasted, day 1
[13] = 5 mg once daily multiple doses, fed, day 12
[14] = 5 mg single dose, fasted, day 1
[15] = 10 mg once daily multiple doses, fed, day 12
[16] = 10 mg single dose, fasted, day 1
[17] = 15 mg once daily multiple doses, fed, day 12

Compound: CC(C)(Sc1ccncc1-c1ccc(C#N)c2ccccc12)C(=O)O [verinurad]
- AUC0–24 GMR, % (95% CI), Japanese/non-Asian ([1]; 10 mg multiple dose, fed): 123 (93.0–162) %
- AUC0–24 GMR, % (95% CI), Japanese/non-Asian, bodyweight normalized to 70 kg ([1]; 10 mg multiple dose, fed): 96.9 (77.4–121) %
- Cmax GMR, % (95% CI), Japanese/non-Asian ([1]; 10 mg multiple dose, fed): 138 (112–171) %
- Cmax GMR, % (95% CI), Japanese/non-Asian, bodyweight normalized to 70 kg ([1]; 10 mg multiple dose, fed): 109 (94.4–126) %
- AUC0–24 GMR, % (95% CI), Japanese/non-Asian ([1]; 10 mg single dose, fasted): 134 (111–161) %
- AUC0–24 GMR, % (95% CI), Japanese/non-Asian, bodyweight normalized to 70 kg ([1]; 10 mg single dose, fasted): 106 (84.5–132) %
- Cmax GMR, % (95% CI), Japanese/non-Asian ([1]; 10 mg single dose, fasted): 199 (167–237) %
- Cmax GMR, % (95% CI), Japanese/non-Asian, bodyweight normalized to 70 kg ([1]; 10 mg single dose, fasted): 157 (132–187) %
- AUC0–24 GMR, % (95% CI), Japanese/non-Asian ([1]; 10 mg single dose, fed): 176 (137–227) %
- AUC0–24 GMR, % (95% CI), Japanese/non-Asian, bodyweight normalized to 70 kg ([1]; 10 mg single dose, fed): 139 (114–170) %
- Cmax GMR, % (95% CI), Japanese/non-Asian ([1]; 10 mg single dose, fed): 142 (107–189) %
- Cmax GMR, % (95% CI), Japanese/non-Asian, bodyweight normalized to 70 kg ([1]; 10 mg single dose, fed): 112 (88.5–143) %
- GMR AUC0–24 (day 6/day 1) [1, 3]: 146 (101–211) %
- GMR AUC0–∞ (day 6/day 1) [1, 3]: 131 (82.9–208) %
- GMR Cmax (day 6/day 1) [1, 3]: 116 (105–128) %
- Rac, accumulation ratio (day 12/day 6), AUC0–24 ([1]; Japanese subjects, 2.5 mg, fed): 1.06 (0.672–1.68)
- Tmax ([1]; Japanese subjects, 5 mg once daily multiple doses, fed, day 12): 4.00 (2.00–10.0) h
- GMR AUC0–24 (day 6/day 1) [1, 4]: 185 (121–283) %
- GMR AUC0–∞ (day 6/day 1) [1, 4]: 173 (108–278) %
- GMR Cmax (day 6/day 1) [1, 4]: 126 (89.1–179) %
- Rac, accumulation ratio (day 12/day 6), Cmax ([1]; Japanese subjects, 5 mg, fed): 1.24 (1.01–1.53)
- AUC0–24 ([1]; Japanese subjects, 10 mg single dose, fasted, day 1, geometric mean (95% CI)): 93.4 (74.2–118) ng·h/mL
- GMR AUC0–24 (day 6/day 1) [1, 5]: 209 (172–253) %
- GMR AUC0–∞ (day 6/day 1) [1, 5]: 197 (181–215) %
- GMR Cmax (day 6/day 1) [1, 5]: 99.7 (85.1–117) %
- Rac, accumulation ratio (day 12/day 6), AUC0–24 ([1]; Japanese subjects, 10 mg, fed): 0.886 (0.679–1.16)
- Rac, accumulation ratio (day 12/day 6), Cmax ([1]; Japanese subjects, 10 mg, fed): 1.14 (0.774–1.64)
- AUC0–24 ([1]; Japanese subjects, 15 mg single dose, fed, day 6, geometric mean (95% CI)): 239 (137–416) ng·h/mL
- GMR AUC0–24 (day 6/day 1) [1, 6]: 107 (89.1–128) %
- GMR AUC0–∞ (day 6/day 1) [1, 6]: 100 (83.1–120) %
- GMR Cmax (day 6/day 1) [1, 6]: 112 (90.6–139) %
- Rac, accumulation ratio (day 12/day 6), AUC0–24 ([1]; Japanese subjects, 15 mg, fed): 1.20 (0.979–1.46)
- Rac, accumulation ratio (day 12/day 6), Cmax ([1]; Japanese subjects, 15 mg, fed): 1.09 (0.823–1.44)
- effect of moderate-fat meal on plasma AUC0–∞ (increase) [1, 7]: 0%–97%
- effect of moderate-fat meal on plasma Cmax (increase) [1, 7]: 0%–26%
- AUC0–24 ([1]; Japanese, 10 mg single dose, fasted, geometric least square mean): 93.4 ng·h/mL
- Cmax ([1]; Non-Asian, 10 mg single dose, fed, geometric least square mean): 15.4 ng/mL
- AUC(0-t) [1, 8]: 80.9 ng·h/mL
- Cmax ([1]; male, human, plasma, oral, 5 mg, Cmax, Japanese subjects, 5 mg once daily multiple doses, fed, day 12, geometric mean (95% CI)): 11.5 ng/mL
- half-life [1, 8]: 7.85 h
- AUC(0-t) [1, 9]: 173 ng·h/mL
- Cmax ([1]; male, human, plasma, oral, 10 mg, Cmax, Japanese subjects, 10 mg once daily multiple doses, fed, day 12, geometric mean (95% CI)): 24.9 ng/mL
- Tmax ([1]; male, human, plasma, oral, 10 mg, Tmax, Japanese subjects, 10 mg once daily multiple doses, fed, day 12): 4.5 h
- half-life [1, 9]: 6.93 h
- AUC(0-t) [1, 10]: 286 ng·h/mL
- Cmax ([1]; male, human, plasma, oral, 15 mg, Cmax, Japanese subjects, 15 mg once daily multiple doses, fed, day 12, geometric mean (95% CI)): 41.5 ng/mL
- half-life [1, 10]: 9.79 h
- AUC higher in Japanese vs non-Asian subjects [1, 11]: 23%
- Cmax higher in Japanese vs non-Asian subjects [1, 11]: 38%
- CLR0–24 [2, 12]: 16.1 (9.41–27.6) mL/min
- fe0–24 [2, 12]: 0.896 (0.620–1.29) %
- CLR0–24 ([2]; 2.5 mg single dose, fed, day 6): 15.7 (9.54–25.8) mL/min
- fe0–24 ([2]; 2.5 mg single dose, fed, day 6): 1.27 (0.659–2.47) %
- CLR0–24 [2, 13]: 17.0 (11.8–24.5) mL/min
- fe0–24 [2, 13]: 1.65 (0.959–2.84) %
- CLR0–24 [2, 14]: 16.4 (11.3–23.7) mL/min
- fe0–24 [2, 14]: 0.640 (0.279–1.47) %
- CLR0–24 ([2]; 5 mg single dose, fed, day 6): 15.1 (11.8–19.3) mL/min
- fe0–24 ([2]; 5 mg single dose, fed, day 6): 1.09 (0.730–1.64) %
- CLR0–24 [2, 15]: 17.0 (9.43–25.4) mL/min
- fe0–24 [2, 15]: 1.77 (1.38–2.25) %
- CLR0–24 [2, 16]: 13.1 (10.1–16.9) mL/min
- fe0–24 [2, 16]: 0.733 (0.558–0.964) %
- fe0–24 ([2]; 10 mg single dose, fed, day 6): 1.63 (1.24–2.16) %
- CLR0–24 [2, 17]: 16.0 (8.22–31.3) mL/min
- fe0–24 [2, 17]: 1.83 (1.23–2.73) %
- CLR0–24 ([2]; 15 mg single dose, fasted, day 1): 9.30 (5.46–15.9) mL/min
